First the molecules themselves.
B1: Osa-1-4 twister ribozyme (parent)
chain: CCGCCUAACACUGCCAAUGCCGGUCCCAAGCCCGGAUAAAAGUGGAGGGGGCGG

This data set covers variants of B1. Nature of the data set: self-cleavage, relative activity (ratio to wild type); higher = more cleavage; co-transcriptional. Put shortly:
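In vitro transcription at 37 °C for 2 h allowed the twister ribozyme to cleave itself as it was made. Its 54-nucleotide Oryza sativa template had been synthesised with 97 % wild-type base and 1 % of each other base at the 48 positions downstream of the cleavage site. A template-switching oligonucleotide was used for reverse transcription, followed by PCR amplification and deep sequencing. Whether reads carried upstream sequence set the cleavage status, and relative activity is the fraction cleaved normalised to wild type.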
For the variant CCGCCUAUCACUGCCUAUGCCGGUCCCAAGCCCGGAUAAAAGUGGAGGGGGCGG [A16U A8U], the self-cleavage came out at 0.35.
In the case of CCGCCUAACACUCCCUAUGCCGGUCCCAAGCCCGGAUAAAAGUGGAGGGGGCGG [A16U G13C] it was 0.02; in that of CCGCCUAACACUACCUAUGCCGGUCCCAAGCCCGGAUAAAAGUGGAGGGGGCGG [A16U G13A], 0.09; in that of CCGCCUAACACUUCCUAUGCCGGUCCCAAGCCCGGAUAAAAGUGGAGGGGGCGG [A16U G13U], 0.02.
Under CCGCCUAACACUGCCUAUGCCGGUCUCAAGCCCGGAUAAAAGUGGAGGGGGCGG [A16U C26U] stands 0.9.
Turning to CCGCCUAACACUGCCUAUGCCGGUCACAAGCCCGGAUAAAAGUGGAGGGGGCGG [A16U C26A], the self-cleavage was 0.03.
On to CCGCCUAACACUGCCUAUGCCGGUCGCAAGCCCGGAUAAAAGUGGAGGGGGCGG [A16U C26G], for which the self-cleavage was 0.11.
Under CCGCCUAACACUGCCUAUGCCGGUCCCAAGCCCGGAUAAAAGUGGCGGGGGCGG [A16U A46C] stands 0.07; under CCGCCUAACACUGCCUAUGCCGGUCCCAAGCCCGGAUAAAAGUGGUGGGGGCGG [A16U A46U], 0.05; under CCGCCUAACACUGCCUAUGCCGGUCCCAAGCCCGGAUAAAAGUGGGGGGGGCGG [A16U A46G], 0.05.
As for CCGCCUAACACUGCCUAUGCCGGUCCCGAGCCCGGAUAAAAGUGGAGGGGGCGG [A16U A28G], the self-cleavage was determined as 0.24.
In the case of CCGCCUAACACUGCCUAUGCCGGUCCCCAGCCCGGAUAAAAGUGGAGGGGGCGG [A16U A28C] it was 0.91.
Under CCGCCUAACACUGCCUAUGCCGGUCCCUAGCCCGGAUAAAAGUGGAGGGGGCGG [A16U A28U] stands 0.87; under CCGCCUAACACUGCCUAUGCCGGUCCCAAGCCCGGAUAAAAGUAGAGGGGGCGG [A16U G44A], 0.94; under CCGCCUAACACUGCCUAUGCCGGUCCCAAGCCCGGAUAAAAGUCGAGGGGGCGG [A16U G44C], 0.91.
In the case of CCGCCUAACACUGCCUAUGCCGGUCCCAAGCCCGGAUAAAAGUUGAGGGGGCGG [A16U G44U] it was 0.92.
CCGCCUAACACUGCCUAUGCCGGUCCCAAGCCCGGAUAAACGUGGAGGGGGCGG [A16U A41C]: the self-cleavage came to 0.93.
In the case of CCGCCUAACACUGCCUAUGCCGGUCCCAAGCCCGGAUAAAGGUGGAGGGGGCGG [A16U A41G] it was 0.36.
With CCGCCUAACACUGCCUAUGCCGGUCCCAAGCCCGGAUAAAUGUGGAGGGGGCGG [A16U A41U], the self-cleavage amounted to 0.97.
As for CCGCCUAACACUGCCUAUGCCGGUCCCAAGCCCGGAUGAAAGUGGAGGGGGCGG [A16U A38G], the self-cleavage stood at 0.94.
With CCGCCUAACACUGCCUAUGCCGGUCCCAAGCCCGGAUUAAAGUGGAGGGGGCGG [A16U A38U], the self-cleavage worked out at 1.05.
As for CCGCCUAACACUGCCUAUGCCGGUCCCAAGCCCGGAUCAAAGUGGAGGGGGCGG [A16U A38C], the self-cleavage came to 1.
In the case of CCGCCUAAUACUGCCUAUGCCGGUCCCAAGCCCGGAUAAAAGUGGAGGGGGCGG [A16U C9U] it was 0.62; in that of CCGCCUAAGACUGCCUAUGCCGGUCCCAAGCCCGGAUAAAAGUGGAGGGGGCGG [A16U C9G], 0.91; in that of CCGCCUAAAACUGCCUAUGCCGGUCCCAAGCCCGGAUAAAAGUGGAGGGGGCGG [A16U C9A], 0.42.
Under CCGCCUAACACUGCCUAUGCCGGUCCCAAGCCCGGAUAAAAUUGGAGGGGGCGG [A16U G42U] stands 0.73; under CCGCCUAACACUGCCUAUGCCGGUCCCAAGCCCGGAUAAAAAUGGAGGGGGCGG [A16U G42A], 0.8; under CCGCCUAACACUGCCUAUGCCGGUCCCAAGCCCGGAUAAAACUGGAGGGGGCGG [A16U G42C], 0.33.
Consider CCGCCUAACACUGCCUAUGCCGGUCCUAAGCCCGGAUAAAAGUGGAGGGGGCGG [A16U C27U], for which the self-cleavage was found to be 0.17.
Under CCGCCUAACACUGCCUAUGCCGGUCCAAAGCCCGGAUAAAAGUGGAGGGGGCGG [A16U C27A] stands 0.2.
As for CCGCCUAACACUGCCUAUGCCGGUCCGAAGCCCGGAUAAAAGUGGAGGGGGCGG [A16U C27G], the self-cleavage is 0.06.
In the case of CCGCCUAACACUGCCUAUGCAGGUCCCAAGCCCGGAUAAAAGUGGAGGGGGCGG [A16U C21A] it was 0.66.
As for CCGCCUAACACUGCCUAUGCGGGUCCCAAGCCCGGAUAAAAGUGGAGGGGGCGG [A16U C21G], the self-cleavage is 0.05.
Under CCGCCUAACACUGCCUAUGCUGGUCCCAAGCCCGGAUAAAAGUGGAGGGGGCGG [A16U C21U] stands 0.95; under CCGCCUAACACUGCCUAUGCCGGUGCCAAGCCCGGAUAAAAGUGGAGGGGGCGG [A16U C25G], 0.08; under CCGCCUAACACUGCCUAUGCCGGUACCAAGCCCGGAUAAAAGUGGAGGGGGCGG [A16U C25A], 0.11.
For the variant CCGCCUAACACUGCCUAUGCCGGUUCCAAGCCCGGAUAAAAGUGGAGGGGGCGG [A16U C25U], the self-cleavage was 0.84.
With CCGCCUAACACUGCGUAUGCCGGUCCCAAGCCCGGAUAAAAGUGGAGGGGGCGG [A16U C15G], the self-cleavage came to 0.31.
Consider CCGCCUAACACUGCUUAUGCCGGUCCCAAGCCCGGAUAAAAGUGGAGGGGGCGG [A16U C15U], for which the self-cleavage was determined as 0.18.
Under CCGCCUAACACUGCAUAUGCCGGUCCCAAGCCCGGAUAAAAGUGGAGGGGGCGG [A16U C15A] stands 0.35.
In the case of CCGCCUAACACUGCCUAUGCCGGUCCCAAACCCGGAUAAAAGUGGAGGGGGCGG [A16U G30A] it was 0.03; in that of CCGCCUAACACUGCCUAUGCCGGUCCCAAUCCCGGAUAAAAGUGGAGGGGGCGG [A16U G30U], 0.03.
In the case of CCGCCUAACACUGCCUAUGCCGGUCCCAACCCCGGAUAAAAGUGGAGGGGGCGG [A16U G30C] it was 0.04.
On to CCGCCUAACACUGCCUAUGCCGGUCCCAAGCCCGGAUACAAGUGGAGGGGGCGG [A16U A39C], for which the self-cleavage stood at 0.93.
Consider CCGCCUAACACUGCCUAUGCCGGUCCCAAGCCCGGAUAGAAGUGGAGGGGGCGG [A16U A39G], for which the self-cleavage amounted to 0.4.
In the case of CCGCCUAACACUGCCUAUGCCGGUCCCAAGCCCGGAUAUAAGUGGAGGGGGCGG [A16U A39U] it was 0.87; in that of CCGCCUAACACUGCCUAUGCCGUUCCCAAGCCCGGAUAAAAGUGGAGGGGGCGG [A16U G23U], 0.09; in that of CCGCCUAACACUGCCUAUGCCGAUCCCAAGCCCGGAUAAAAGUGGAGGGGGCGG [A16U G23A], 0.49.
For the variant CCGCCUAACACUGCCUAUGCCGCUCCCAAGCCCGGAUAAAAGUGGAGGGGGCGG [A16U G23C], the self-cleavage is 0.06.

The values are drawn from the RNAGym collection of RNA variant scans (doi:10.1002/anie.201605470).
